Data reported in ChEMBL document CHEMBL1141317, “Pavietin, a coumarin from Aesculus pavia with antifungal activity” (2007).

What was measured:
Alternaria dianthi [1] = assay: Antifungal activity against Alternaria dianthi assessed as mycelial growth at 200 umol/L by filter disk method relative to control; type: functional; conditions: in the assay text read “by incorporation into growth medium” for “by filter disk method”
Method in brief: (§1)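 Agar-incorporation assay rather than disk. Compound in a few drops of DMSO, ultrafiltered and added to autoclaved, still-molten PDA at 50, 100 or 200 μmol L⁻¹. 1 cm mycelial plugs inoculated, 40 dishes per treatment per species. Grown 3 days at 22 °C in darkness. Mycelial growth expressed as % of DMSO-only controls (100%). Student–Neumann–Keuls test, p = 0.05.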

Alternaria dianthi [2] = assay: Antifungal activity against Alternaria dianthi assessed as mycelial growth at 100 umol/L by filter disk method relative to control; type: functional; conditions: in the assay text read “by incorporation into growth medium” for “by filter disk method”; method in brief: as §1
Alternaria dianthi [3] = assay: Antifungal activity against Alternaria dianthi assessed as mycelial growth at 50 umol/L by filter disk method relative to control; type: functional; conditions: in the assay text read “by incorporation into growth medium” for “by filter disk method”; method in brief: as §1
Guignardia aesculi [4] = assay: Antifungal activity against Guignardia aesculi assessed as mycelial growth at 15 mg/disk by filter disk method relative to control; type: functional
Method in brief: (§2)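 Compound dissolved in a few drops of absolute EtOH and loaded onto 5 mm paper disks at 0.15, 1.5 or 15 mg per disk. Disks placed on PDA in 12 cm Petri dishes, 30 dishes per treatment per species. Inhibition zones measured in mm after 3 days at 27 °C. EtOH-only disk as control. Growth given as % of control (100%). Student–Neumann–Keuls test, p = 0.05.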

Guignardia aesculi [5] = assay: Antifungal activity against Guignardia aesculi assessed as mycelial growth at 0.15 mg/disk by filter disk method relative to control; type: functional; method in brief: as §2
Guignardia aesculi [6] = assay: Antifungal activity against Guignardia aesculi assessed as mycelial growth at 1.5 mg/disk by filter disk method relative to control; type: functional; method in brief: as §2
Globisporangium ultimum [7] = assay: Antifungal activity against Pythium ultimum assessed as mycelial growth at 0.15 mg/disk by filter disk method relative to control; type: functional; method in brief: as §2
Globisporangium ultimum [8] = assay: Antifungal activity against Pythium ultimum assessed as mycelial growth at 1.5 mg/disk by filter disk method relative to control; type: functional; method in brief: as §2
Globisporangium ultimum [9] = assay: Antifungal activity against Pythium ultimum assessed as mycelial growth at 15 mg/disk by filter disk method relative to control; type: functional; method in brief: as §2
Alternaria alternata [10] = assay: Antifungal activity against Alternaria alternata assessed as mycelial growth at 50 umol/L by filter disk method relative to control; type: functional; conditions: in the assay text read “by incorporation into growth medium” for “by filter disk method”; method in brief: as §1
Alternaria alternata [11] = assay: Antifungal activity against Alternaria alternata assessed as mycelial growth at 100 umol/L by filter disk method relative to control; type: functional; conditions: in the assay text read “by incorporation into growth medium” for “by filter disk method”; method in brief: as §1
Alternaria alternata [12] = assay: Antifungal activity against Alternaria alternata assessed as mycelial growth at 200 umol/L by filter disk method relative to control; type: functional; conditions: in the assay text read “by incorporation into growth medium” for “by filter disk method”; method in brief: as §1
Aspergillus niger [13] = assay: Antifungal activity against Aspergillus niger assessed as mycelial growth at 50 umol/L by filter disk method relative to control; type: functional; conditions: in the assay text read “by incorporation into growth medium” for “by filter disk method”; method in brief: as §1
Aspergillus niger [14] = assay: Antifungal activity against Aspergillus niger assessed as mycelial growth at 100 umol/L by filter disk method relative to control; type: functional; conditions: in the assay text read “by incorporation into growth medium” for “by filter disk method”; method in brief: as §1
Aspergillus niger [15] = assay: Antifungal activity against Aspergillus niger assessed as mycelial growth at 200 umol/L by filter disk method relative to control; type: functional; conditions: in the assay text read “by incorporation into growth medium” for “by filter disk method”; method in brief: as §1
Botrytis [16] = assay: Antifungal activity against Botrytis cinerea assessed as mycelial growth at 50 umol/L by filter disk method relative to control; type: functional; conditions: in the assay text read “by incorporation into PDA growth medium” for “by filter disk method”; method in brief: as §1
Botrytis [17] = assay: Antifungal activity against Botrytis cinerea assessed as mycelial growth at 100 umol/L by filter disk method relative to control; type: functional; conditions: in the assay text read “by incorporation into PDA growth medium” for “by filter disk method”; method in brief: as §1
Botrytis [18] = assay: Antifungal activity against Botrytis cinerea assessed as mycelial growth at 200 umol/L by filter disk method relative to control; type: functional; conditions: in the assay text read “by incorporation into PDA growth medium” for “by filter disk method”; method in brief: as §1
Fulvia fulva [19] = assay: Antifungal activity against Cladosporium fulvum assessed as mycelial growth at 50 umol/L by filter disk method relative to control; type: functional; conditions: in the assay text read “by incorporation into PDA growth medium” for “by filter disk method”; method in brief: as §1
Fulvia fulva [20] = assay: Antifungal activity against Cladosporium fulvum assessed as mycelial growth at 100 umol/L by filter disk method relative to control; type: functional; conditions: in the assay text read “by incorporation into PDA growth medium” for “by filter disk method”; method in brief: as §1
Fulvia fulva [21] = assay: Antifungal activity against Cladosporium fulvum assessed as mycelial growth at 200 umol/L […] relative to control; type: functional; method in brief: as §1
[22] = Antifungal activity against Fusarium oxysporum dianthi assessed as mycelial growth at 50 umol/L […] relative to control; type: functional; conditions: Fusarium oxysporum f. sp. dianthi; method in brief: as §1
[23] = tested on: Fusarium oxysporum f. sp. dianthi; assay: Antifungal activity against Fusarium oxysporum dianthi assessed as mycelial growth at 100 umol/L by […] relative to control; type: functional; method in brief: as §1
[24] = tested on: Fusarium oxysporum f. sp. dianthi; assay: Antifungal activity against Fusarium oxysporum dianthi assessed as mycelial growth at 200 umol/L by […] relative to control; type: functional; method in brief: as §1
Guignardia aesculi [25] = assay: Antifungal activity against Guignardia aesculi assessed as mycelial growth at 50 umol/L by […] relative to control; type: functional; method in brief: as §1
Guignardia aesculi [26] = assay: Antifungal activity against Guignardia aesculi assessed as mycelial growth at 100 umol/L by filter disk method relative to control; type: functional; conditions: in the assay text read “by incorporation into the growth medium” for “by filter disk method”; method in brief: as §1
Guignardia aesculi [27] = assay: Antifungal activity against Guignardia aesculi assessed as mycelial growth at 200 umol/L by filter disk method relative to control; type: functional; conditions: in the assay text read “by incorporation into growth medium” for “by filter disk method”; method in brief: as §1
Penicillium expansum [28] = assay: Antifungal activity against Penicillium expansum assessed as mycelial growth at 50 umol/L […] relative to control; type: functional; method in brief: as §1
Penicillium expansum [29] = assay: Antifungal activity against Penicillium expansum assessed as mycelial growth at 100 umol/L […] relative to control; type: functional; method in brief: as §1
Penicillium expansum [30] = assay: Antifungal activity against Penicillium expansum assessed as mycelial growth at 200 umol/L […] relative to control; type: functional; method in brief: as §1
Polyporus [31] = assay: Antifungal activity against Polyporus marginatus assessed as mycelial growth at 50 umol/L by filter disk method relative to control; type: functional; conditions: in the assay text read “by incorporation into growth medium” for “by filter disk method”; method in brief: as §1
Polyporus [32] = assay: Antifungal activity against Polyporus marginatus assessed as mycelial growth at 100 umol/L by filter disk method relative to control; type: functional; conditions: in the assay text read “by incorporation into growth medium” for “by filter disk method”; method in brief: as §1
[33] = Antifungal activity against Polyporus marginatus assessed as mycelial growth at 200 umol/L by filter disk method relative to control; type: functional; conditions: in the assay text read “by incorporation into growth medium” for “by filter disk method”; method in brief: as §1
Rhizopus stolonifer [34] = assay: Antifungal activity against Rhizopus stolonifer assessed as mycelial growth at 50 umol/L by […] relative to control; type: functional; method in brief: as §1
[35] = Antifungal activity against Rhizopus stolonifer assessed as mycelial growth at 100 umol/L […] relative to control; type: functional; method in brief: as §1
Rhizopus stolonifer [36] = assay: Antifungal activity against Rhizopus stolonifer assessed as mycelial growth at 200 umol/L […] relative to control; type: functional; method in brief: as §1
Trichoderma viride [37] = assay: Antifungal activity against Trichoderma viride assessed as mycelial growth at 50 umol/L by filter disk method relative to control; type: functional; conditions: in the assay text read “by incorporation into growth medium” for “by filter disk method”; method in brief: as §1
Trichoderma viride [38] = assay: Antifungal activity against Trichoderma viride assessed as mycelial growth at 100 umol/L by filter disk method relative to control; type: functional; conditions: in the assay text read “by incorporation into growth medium” for “by filter disk method”; method in brief: as §1
Trichoderma viride [39] = assay: Antifungal activity against Trichoderma viride assessed as mycelial growth at 200 umol/L by filter disk method relative to control; type: functional; conditions: in the assay text read “by incorporation into growth medium” for “by filter disk method”; method in brief: as §1
Fusarium basilici [40] = assay: Antifungal activity against Fusarium basilici assessed as mycelial growth at 15 mg/disk by filter disk method relative to control
Fusarium basilici [41] = assay: Antifungal activity against Fusarium basilici assessed as mycelial growth at 1.5 mg/disk by filter disk method relative to control
Fusarium basilici [42] = assay: Antifungal activity against Fusarium basilici assessed as mycelial growth at 0.15 mg/disk by filter disk method relative to control

## CC[C@@H](CO)COc1cc2c(C)cc(=O)oc2cc1O [PAVIETIN]
Alternaria dianthi [1]
  Activity: 64.9%
Alternaria dianthi [2]
  Activity: 77%
Alternaria dianthi [3]
  Activity: 89.5%
Guignardia aesculi [4]
  Activity: 33.8%
Guignardia aesculi [5]
  Activity: 85.3%
Guignardia aesculi [6]
  Activity: 64%
Globisporangium ultimum [7]
  Activity: 88.4%
Globisporangium ultimum [8]
  Activity: 81.6%
Globisporangium ultimum [9]
  Activity: 78%
Alternaria alternata [10]
  Activity: 86.8%
Alternaria alternata [11]
  Activity: 80.2%
Alternaria alternata [12]
  Activity: 58.5%
Aspergillus niger [13]
  Activity: 73.2%
Aspergillus niger [14]
  Activity: 68.6%
Aspergillus niger [15]
  Activity: 50%
Botrytis [16]
  Activity: 78.8%
Botrytis [17]
  Activity: 64.6%
Botrytis [18]
  Activity: 51.4%
Fulvia fulva [19]
  Activity: 88.6%
Fulvia fulva [20]
  Activity: 78.3%
Fulvia fulva [21]
  Activity: 60.8%
[22]
  Activity: 91.8%
[23]
  Activity: 83.3%
[24]
  Activity: 66.9%
Guignardia aesculi [25]
  Activity: 84.6%
Guignardia aesculi [26]
  Activity: 46.5%
Guignardia aesculi [27]
  Activity: 20.7%
Penicillium expansum [28]
  Activity: 68.8%
Penicillium expansum [29]
  Activity: 48.4%
Penicillium expansum [30]
  Activity: 29.9%
Polyporus [31]
  Activity: 93.6%
Polyporus [32]
  Activity: 86.2%
[33]
  Activity: 76.1%
Rhizopus stolonifer [34]
  Activity: 82%
[35]
  Activity: 71.3%
Rhizopus stolonifer [36]
  Activity: 68.1%
Trichoderma viride [37]
  Activity: 78.8%
Trichoderma viride [38]
  Activity: 70.4%
Trichoderma viride [39]
  Activity: 61.5%
Fusarium basilici [40]
  Activity: 59%
Fusarium basilici [41]
  Activity: 76.4%
Fusarium basilici [42]
  Activity: 87.8%
